# ChEMBL document CHEMBL3045605, “Synthesis and anticancer evaluation of novel 3,5-diaryl-thiazolo[4,5-d]pyrimidin-2-one derivatives” (2013)
# Key:
# Type in all cases: functional
# HCT-116 [1] = assay: Anticancer activity against Homo sapiens (human) HCT116 cells assessed as cell growth at 10 uM by SRB assay; conditions: read-out: Activity
# How it was run: (§1)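 NCI 60-cell human tumour panel (nine cancer types) screened at one concentration, 10−5 M. Cell growth estimated by sulforhodamine B protein staining and reported as percent growth of treated cells relative to untreated controls.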
# K562 [2] = assay: Anticancer activity against Homo sapiens (human) K562 cells assessed as cell growth at 10 uM by SRB assay; conditions: read-out: Activity; how it was run: as §1
# LOX IMVI = assay: Anticancer activity against Homo sapiens (human) LOXIMVI cells assessed as cell growth at 10 uM by SRB assay; conditions: read-out: Activity; how it was run: as §1
# SR [3] = assay: Anticancer activity against Homo sapiens (human) SR cells assessed as cell growth at 10 uM by SRB assay; conditions: read-out: Activity
# How it was run: (§2)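 NCI 60-cell human tumour panel (leukemia, melanoma, lung, colon, CNS, breast, ovarian, prostate, renal lines) given a single 10−5 M dose. Growth is expressed as percent growth of treated cells relative to untreated controls, with cell growth/viability estimated by sulforhodamine B protein staining.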
# CCRF-CEM [4] = assay: Anticancer activity against Homo sapiens (human) CCRF-CEM cells assessed as cell growth at 10 uM by SRB assay; conditions: read-out: Activity; how it was run: as §1
# SW-620 [5] = assay: Anticancer activity against Homo sapiens (human) SW620 cells assessed as cell growth at 10 uM by SRB assay; conditions: read-out: Activity; how it was run: as §2
# NCI-H522 [6] = assay: Anticancer activity against Homo sapiens (human) NCI-H522 cells assessed as cell growth at 10 uM by SRB assay; conditions: read-out: Activity
# How it was run: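 Single-dose screen in the NCI 60-human-tumour-cell-line panel (nine cancer types) at 10−5 M. Cell growth was estimated by sulforhodamine B protein staining and reported as percent growth of treated cells relative to untreated controls.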
# CAKI-1 [7] = assay: Anticancer activity against Homo sapiens (human) CAKI-1 cells assessed as cell growth at 10 uM by SRB assay; conditions: read-out: Activity; how it was run: as §1
# PC-3 = assay: Anticancer activity against Homo sapiens (human) PC3 cells by SRB assay
# How it was run: (§3)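 Five-dose NCI 60-cell-line panel testing at tenfold dilutions from 10−4 to 10−8 M, with growth read by sulforhodamine B protein staining. For each cell line: GI50 is the molar concentration giving half growth inhibition; TGI is total growth inhibition (cytostatic); LC50 is the molar concentration killing 50% of the initial cells (cytotoxic).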
# A549 = assay: Anticancer activity against Homo sapiens (human) A549/ATCC cells by SRB assay
# How it was run: (§4)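 NCI 60-line panel, five tenfold dilutions from 10−4 to 10−8 M, growth read by sulforhodamine B staining against untreated controls. From the dose–response per line: GI50 (molar concentration giving half growth inhibition), TGI (molar concentration giving total growth inhibition, cytostatic) and LC50 (molar concentration killing 50% of initial cells, cytotoxic).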
# HOP-92 = assay: Anticancer activity against Homo sapiens (human) HOP92 cells by SRB assay; how it was run: as §4
# K562 [8] = assay: Anticancer activity against Homo sapiens (human) K562 cells by SRB assay; how it was run: as §4
# SNB-75 = assay: Anticancer activity against Homo sapiens (human) SNB75 cells by SRB assay; how it was run: as §3
# TK-10 = assay: Anticancer activity against Homo sapiens (human) TK10 cells by SRB assay
# How it was run: (§5)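 NCI five-dose follow-up on the 60-line human tumour panel at tenfold dilutions from 10−4 to 10−8 M, with growth read by sulforhodamine B protein assay against untreated controls. For each cell line, GI50 (half growth inhibition), TGI (total growth inhibition) and LC50 (50% death of initial cells) are calculated as molar concentrations.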
# HCT-15 = assay: Anticancer activity against Homo sapiens (human) HCT15 cells by SRB assay; how it was run: as §4
# T47D = assay: Anticancer activity against Homo sapiens (human) T47D cells by SRB assay; how it was run: as §5
# UACC-62 = assay: Anticancer activity against Homo sapiens (human) UACC62 cells by SRB assay; how it was run: as §5
# NCI-H460 = assay: Anticancer activity against Homo sapiens (human) NCI-H460 cells by SRB assay; how it was run: as §3
# SR [9] = assay: Anticancer activity against Homo sapiens (human) SR cells by SRB assay; how it was run: as §5
# UO-31 = assay: Anticancer activity against Homo sapiens (human) UO31 cells by SRB assay; how it was run: as §5
# SNB-19 = assay: Anticancer activity against Homo sapiens (human) SNB19 cells by SRB assay; how it was run: as §3
# CAKI-1 [10] = assay: Anticancer activity against Homo sapiens (human) CAKI-1 cells by SRB assay; how it was run: as §4
# SK-MEL-2 = assay: Anticancer activity against Homo sapiens (human) SK-MEL-2 cells by SRB assay; how it was run: as §3
# M14 = assay: Anticancer activity against Homo sapiens (human) M14 cells by SRB assay; how it was run: as §4
# U-251 = assay: Anticancer activity against Homo sapiens (human) U251 cells by SRB assay; how it was run: as §5
# HOP-62 = assay: Anticancer activity against Homo sapiens (human) HOP62 cells by SRB assay; how it was run: as §4
# ACHN = assay: Anticancer activity against Homo sapiens (human) ACHN cells by SRB assay; how it was run: as §4
# DU-145 = assay: Anticancer activity against Homo sapiens (human) DU145 cells by SRB assay; how it was run: as §4
# OVCAR-4 = assay: Anticancer activity against Homo sapiens (human) OVCAR4 cells by SRB assay; how it was run: as §3
# HCT-116 [11] = assay: Anticancer activity against Homo sapiens (human) HCT116 cells by SRB assay; how it was run: as §4
# NCI-H23 = assay: Anticancer activity against Homo sapiens (human) NCI-H23 cells by SRB assay; how it was run: as §3
# SK-MEL-28 = assay: Anticancer activity against Homo sapiens (human) SK-MEL-28 cells by SRB assay; how it was run: as §3
# [12] = Anticancer activity against Homo sapiens (human) NCI-322M cells by SRB assay; how it was run: as §3
# KM12 = assay: Anticancer activity against Homo sapiens (human) KM12 cells by SRB assay; how it was run: as §4
# 786-0 = assay: Anticancer activity against Homo sapiens (human) 786-0 cells by SRB assay; how it was run: as §4
# HT-29 = assay: Anticancer activity against Homo sapiens (human) HT-29 cells by SRB assay; how it was run: as §4
# MCF7 = assay: Anticancer activity against Homo sapiens (human) MCF7 cells by SRB assay; how it was run: as §4
# OVCAR-8 = assay: Anticancer activity against Homo sapiens (human) OVCAR8 cells by SRB assay; how it was run: as §3
# SK-OV-3 = assay: Anticancer activity against Homo sapiens (human) SKOV3 cells by SRB assay; how it was run: as §3
# SN12C = assay: Anticancer activity against Homo sapiens (human) SN12C cells by SRB assay; how it was run: as §3
# MDA-MB-435 = assay: Anticancer activity against Homo sapiens (human) MDA-MB-435 cells by SRB assay; how it was run: as §3
# CCRF-CEM [13] = assay: Anticancer activity against Homo sapiens (human) CCRF-CEM cells by SRB assay; how it was run: as §4
# EKVX = assay: Anticancer activity against Homo sapiens (human) EKVX cells by SRB assay; how it was run: as §4
# OVCAR-5 = assay: Anticancer activity against Homo sapiens (human) OVCAR5 cells by SRB assay; how it was run: as §3
# Malme-3M = assay: Anticancer activity against Homo sapiens (human) MALME-3M cells by SRB assay; how it was run: as §4
# SF-539 = assay: Anticancer activity against Homo sapiens (human) SF539 cells by SRB assay; how it was run: as §3
# NCI/ADR-RES = assay: Anticancer activity against Homo sapiens (human) NCI/ADR-RES cells by SRB assay; how it was run: as §3
# IGROV-1 = assay: Anticancer activity against Homo sapiens (human) IGROV1 cells by SRB assay; how it was run: as §4
# BT-549 = assay: Anticancer activity against Homo sapiens (human) BT549 cells by SRB assay; how it was run: as §4
# UACC-257 = assay: Anticancer activity against Homo sapiens (human) UACC257 cells by SRB assay; how it was run: as §5
# [14] = Anticancer activity against Homo sapiens (human) RPMI8266 cells by SRB assay; how it was run: as §3
# RXF 393 = assay: Anticancer activity against Homo sapiens (human) RXF393 cells by SRB assay; how it was run: as §3
# NCI-H522 [15] = assay: Anticancer activity against Homo sapiens (human) NCI-H522 cells by SRB assay; how it was run: as §3
# SK-MEL-5 = assay: Anticancer activity against Homo sapiens (human) SK-MEL-5 cells by SRB assay; how it was run: as §3
# A498 = assay: Anticancer activity against Homo sapiens (human) A498 cells by SRB assay; how it was run: as §4
# OVCAR-3 = assay: Anticancer activity against Homo sapiens (human) OVCAR3 cells by SRB assay; how it was run: as §3
# Hs-578T = assay: Anticancer activity against Homo sapiens (human) Hs 578T cells by SRB assay; how it was run: as §4
# SW-620 [16] = assay: Anticancer activity against Homo sapiens (human) SW620 cells by SRB assay; how it was run: as §5
# SF-295 = assay: Anticancer activity against Homo sapiens (human) SF295 cells by SRB assay; how it was run: as §3
# COLO 205 = assay: Anticancer activity against Homo sapiens (human) COLO205 cells by SRB assay; how it was run: as §4
# SF-268 = assay: Anticancer activity against Homo sapiens (human) SF268 cells by SRB assay; how it was run: as §3
smiles,measurement,setting,value
O=c1sc2c(Cl)nc(-c3ccc(Cl)cc3)nc2n1-c1ccccc1,growth at 10 µM,HCT-116 [1],29.3%
same,growth at 10 µM,K562 [2],34.6%
same,growth at 10 µM,LOX IMVI,24.4%
same,growth at 10 µM,SR [3],21.5%
same,growth at 10 µM,CCRF-CEM [4],33.6%
same,growth at 10 µM,SW-620 [5],47.6%
same,growth at 10 µM,NCI-H522 [6],5.19%
O=c1sc2c(Cl)nc(-c3ccc(F)cc3)nc2n1-c1ccccc1,growth at 10 µM,HCT-116 [1],40.5%
same,growth at 10 µM,K562 [2],35.8%
same,growth at 10 µM,CAKI-1 [7],41.8%
same,growth at 10 µM,SR [3],28.6%
Nc1nc2[nH]cnc2c(=S)[nH]1 [THIOGUANINE],GI50,PC-3,3160 nM
same,GI50,A549,5010 nM
same,GI50,HOP-92,1580 nM
same,GI50,K562 [8],100000 nM
same,GI50,SNB-75,1000 nM
same,GI50,TK-10,501 nM
same,GI50,HCT-15,2510 nM
same,GI50,T47D,10000 nM
same,GI50,UACC-62,398 nM
same,GI50,NCI-H460,1000 nM
same,GI50,SR [9],631 nM
same,GI50,UO-31,794 nM
same,GI50,SNB-19,79400 nM
same,GI50,CAKI-1 [10],316 nM
same,GI50,SK-MEL-2,1580 nM
same,GI50,M14,631 nM
same,GI50,U-251,10000 nM
same,GI50,HOP-62,794 nM
same,GI50,ACHN,3980 nM
same,GI50,DU-145,501 nM
same,GI50,OVCAR-4,5010 nM
same,GI50,HCT-116 [11],631 nM
same,GI50,NCI-H23,3160 nM
same,GI50,SK-MEL-28,6310 nM
same,GI50,[12],25100 nM
same,GI50,KM12,3160 nM
same,GI50,786-0,1580 nM
same,GI50,HT-29,1260 nM
same,GI50,MCF7,501 nM
same,GI50,OVCAR-8,398 nM
same,GI50,SK-OV-3,501 nM
same,GI50,SN12C,7940 nM
same,GI50,MDA-MB-435,501 nM
same,GI50,CCRF-CEM [13],316 nM
same,GI50,EKVX,3980 nM
same,GI50,OVCAR-5,501 nM
same,GI50,Malme-3M,3160 nM
same,GI50,SF-539,631 nM
same,GI50,NCI/ADR-RES,398 nM
same,GI50,IGROV-1,6310 nM
same,GI50,BT-549,1260 nM
same,GI50,UACC-257,6310 nM
same,GI50,[14],1260 nM
same,GI50,RXF 393,501 nM
same,GI50,NCI-H522 [15],2000 nM
same,GI50,SK-MEL-5,2510 nM
same,GI50,A498,25100 nM
same,GI50,OVCAR-3,1580 nM
same,GI50,Hs-578T,6310 nM
same,GI50,SW-620 [16],3980 nM
same,GI50,SF-295,1260 nM
same,GI50,COLO 205,2510 nM
same,GI50,SF-268,1260 nM
O=c1[nH]c(-c2ccccc2)nc2c1sc(=O)n2-c1ccccc1,growth at 10 µM,CAKI-1 [7],26.8%
